Active and inactive are the calls of the source.
Columns and labels:
Format in all cases: functional, cell-based
HEp-2 [1] = assay: Induction of apoptosis in human Hep2 cells assessed as pro-caspase 3 level at 36 uM by Western blot analysis; conditions: TDE = time-dependent effect
Method in brief: (§1)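 Treatment: 36 µM for 0, 6, 12 or 24 h, alone or with 2.5 mM N-acetylcysteine or 500 U/mL catalase. Lysis 60 min at 4 °C in Hepes pH 7.4/1% Triton X-100 with phosphatase and protease inhibitors, spin 13000g. Lysates run on 12% SDS-PAGE, blotted to nitrocellulose, probed with polyclonal antibodies, HRP/DAB detection. Representative of ≥3 experiments.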

HEp-2 [2] = assay: Induction of apoptosis in human Hep2 cells at 36 uM after 24 hrs by MTT assay in presence of Ac-LEHD-cmk caspase 9 inhibitor
Method in brief: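 Pretreatment: HEp-2 (1.2 × 10^4/well, plated 24 h earlier) given caspase-9 inhibitor Ac-LEHD-cmk at 5, 10 or 20 µM for 1 h. Then 36 µM for 24 h. Inhibitory ratio by MTT, n = 3, mean ± SD.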

HEp-2 [3] = assay: Induction of apoptosis in human Hep2 cells at 36 uM after 24 hrs by MTT assay in presence of z-VAD-fmk pan-caspase inhibitor
Method in brief: (§2)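 HEp-2 cells in RPMI-1640 with 10% FBS at 37 °C, 5% CO2, seeded at 1.2 × 10^4 cells/well and grown 24 h. Pretreated 1 h with z-DEVD-fmk (5 µM, line 1) or z-VAD-fmk (10 µM, line 2), then exposed to 36 µM agent for 24 h, with DMSO below 0.05%. Cell inhibitory ratio read by MTT; n = 3, mean ± SD.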

HEp-2 [4] = assay: Induction of apoptosis in human Hep2 cells at 36 uM after 24 hrs by MTT assay in presence of z-DEVD-fmk caspase 3 inhibitor; method in brief: as §2
HEp-2 [5] = assay: Induction of apoptosis in human Hep2 cells assessed as increase in pro-apoptotic Bax protein at 36 uM after 24 hrs by Western blot analysis in presence of NAC; method in brief: as §1
HEp-2 [6] = assay: Induction of apoptosis in human Hep2 cells assessed as decrease in Bcl-2 at 36 uM after 24 hrs by Western blot analysis in presence of NAC; method in brief: as §1
HEp-2 [7] = assay: Induction of apoptosis in human Hep2 cells assessed as increase in AIF level at 36 uM after 24 hrs by Western blot analysis in presence of NAC; method in brief: as §1
HEp-2 [8] = assay: Induction of apoptosis in human Hep2 cells assessed as cleaved caspase 3 level at 36 uM after 24 hrs by Western blot analysis in presence of NAC; method in brief: as §1
HEp-2 [9] = assay: Induction of apoptosis in human Hep2 cells assessed as caspase activated DNase level at 36 uM after 24 hrs by Western blot analysis in presence of NAC; method in brief: as §1
HEp-2 [10] = assay: Induction of apoptosis in human Hep2 cells assessed as increase in pro-apoptotic Bax protein at 36 uM after 24 hrs by Western blot analysis in presence of CAT; method in brief: as §1
HEp-2 [11] = assay: Induction of apoptosis in human Hep2 cells assessed as decrease in Bcl-2 at 36 uM after 24 hrs by Western blot analysis in presence of CAT; method in brief: as §1
HEp-2 [12] = assay: Induction of apoptosis in human Hep2 cells assessed as increase in AIF level at 36 uM after 24 hrs by Western blot analysis in presence of CAT; method in brief: as §1
HEp-2 [13] = assay: Induction of apoptosis in human Hep2 cells assessed as cleaved caspase 3 level at 36 uM after 24 hrs by Western blot analysis in presence of CAT; method in brief: as §1
HEp-2 [14] = assay: Induction of apoptosis in human Hep2 cells assessed as caspase activated DNase level at 36 uM after 24 hrs by Western blot analysis in presence of CAT; method in brief: as §1
HEp-2 [15] = assay: Induction of apoptosis in human Hep2 cells assessed as decrease in cyclin B level at 36 uM after 24 hrs by Western blot analysis; conditions: TDE = time-dependent effect; method in brief: as §1
HEp-2 [16] = assay: Induction of apoptosis in human Hep2 cells assessed as decrease in cdc2 level at 36 uM after 24 hrs by Western blot analysis; conditions: TDE = time-dependent effect; method in brief: as §1
HEp-2 [17] = assay: Induction of apoptosis in human Hep2 cells assessed as increase in phospho-cdc2 (Tyr15) level at 36 uM from 6 to 24 hrs by Western blot analysis; method in brief: as §1
HEp-2 [18] = assay: Induction of apoptosis in human Hep2 cells assessed as increase in phospho-cdc25C (ser216) level at 36 uM from 6 to 24 hrs by Western blot analysis; method in brief: as §1
HEp-2 [19] = assay: Induction of apoptosis in human Hep2 cells assessed as increase in p21/WAF1 level at 36 uM from 6 to 24 hrs by Western blot analysis; method in brief: as §1
HEp-2 [20] = assay: Induction of apoptosis in human Hep2 cells assessed as increase in p21/WAF1 level at 36 uM after 24 hrs by Western blot analysis; method in brief: as §1
HEp-2 [21] = assay: Induction of apoptosis in human Hep2 cells assessed as decrease in cyclin B level at 36 uM after 24 hrs by Western blot analysis in presence of NAC; method in brief: as §1
HEp-2 [22] = assay: Induction of apoptosis in human Hep2 cells assessed as decrease in cdc2 level at 36 uM after 24 hrs by Western blot analysis in presence of NAC; method in brief: as §1
HEp-2 [23] = assay: Induction of apoptosis in human Hep2 cells assessed as increase in phospho-cdc2 (Tyr15) level at 36 uM from 6 to 24 hrs by Western blot analysis in presence of NAC; method in brief: as §1
HEp-2 [24] = assay: Induction of apoptosis in human Hep2 cells assessed as increase in phospho-cdc25C (ser216) level at 36 uM from 6 to 24 hrs by Western blot analysis in presence of NAC; method in brief: as §1
HEp-2 [25] = assay: Induction of apoptosis in human Hep2 cells assessed as increase in p21/WAF1 level at 36 uM from 6 to 24 hrs by Western blot analysis in presence of NAC; method in brief: as §1
HEp-2 [26] = assay: Induction of apoptosis in human Hep2 cells assessed as increase in p21/WAF1 level at 36 uM after 24 hrs by Western blot analysis in presence of NAC; method in brief: as §1

Measured: Activity

C=C1C(=O)[C@]23[C@H](O)[C@H]1CC[C@H]2[C@@]12CO[C@]3(O)[C@@H](O)[C@@H]1C(C)(C)CC[C@@H]2O [ORIDONIN]
active: HEp-2 [1] tde | HEp-2 [2] | HEp-2 [15] tde | HEp-2 [16] tde | HEp-2 [17] | HEp-2 [18] | HEp-2 [19]
inactive: all other assays above

Source: ChEMBL document CHEMBL1165982, “Induction of G(2)/M phase arrest and apoptosis by oridonin in human laryngeal carcinoma cells” (J Nat Prod, 2010)
